Values after ≈ are worked out from the molar mass of the structure shown. Active and inactive are the calls of the source. No cut-off for these calls is given here. Non-standard residues stand in square brackets, D forms with d. Residues, ends and D or L forms follow the SMILES beside them. *: point of attachment. NHCH2CH2OH = OCCN*; For = O=C*
What was measured:
Streptococcus pyogenes [1] = assay: Ratio of gramicidin D MIC to compound MIC for glossy colony producing Streptococcus pyogenes; format: functional
[2] = system: Staphylococcus epidermidis; assay: Ratio of gramicidin D MIC to compound MIC for biofilm-negative Staphylococcus epidermidis ATCC 12228; format: functional
Staphylococcus aureus [3] = assay: Ratio of gramicidin D MIC to compound MIC for Staphylococcus aureus NCTC 6571; format: functional
Streptococcus pyogenes [4] = assay: Ratio of gramicidin D MIC to compound MIC for Streptococcus pyogenes MGAS9429; format: functional
Staphylococcus aureus [5] = assay: Ratio of gramicidin D MIC to compound MIC for Staphylococcus aureus Cowan ATCC 12598; format: functional
[6] = system: Staphylococcus epidermidis; assay: Antibacterial activity against Staphylococcus epidermidis ATCC 12228 assessed as cell surface wrinkling at 1 ug/mL after 1 hr by scanning electron microscopic analysis; format: functional, organism-based
Method in brief: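 S. epidermidis ATCC12228 grown 4 h at 37 °C, aerobic, to OD600 0.2. Cells washed in PBS pH 7.4 and resuspended to OD600 1.0. Treated with 1 µg/mL for 1 h at 37 °C, then diluted twofold. Washed, fixed overnight at 4 °C in 2.5% glutaraldehyde/PBS, dehydrated through graded ethanol, vacuum-dried, Pd-Au coated and imaged by SEM. Compared against untreated cells.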

[7] = Hemolytic activity in rat RBC assessed as hemoglobin release at 128 ug/mL after 1 hr by microplate reader analysis; format: ADME, cell-based; details: erythrocyte
Method in brief: (§1)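 Rat RBCs (2% w/w) were exposed to compound for 1 h at 37 °C, 5% CO2, using twofold dilutions from 256 µg/mL. PBS served as the negative control and 1% w/v Triton X-100 as the 100% lysis control. After centrifugation (2000 rpm, 10 min), supernatant absorbance was read at 550 nm and expressed as % hemoglobin release relative to Triton. Assays were run in triplicate, averaged over blood from at least two rats.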

[8] = Hemolytic activity in rat RBC assessed as hemoglobin release at 16 ug/mL after 1 hr by microplate reader analysis relative to control; format: ADME, cell-based, Erythrocyte; details: red blood cells (RBC), read-out: Activity; method in brief: as §1
[9] = Hemolytic activity in rat RBC assessed as hemoglobin release at 256 ug/mL after 1 hr by microplate reader analysis relative to control; format: ADME, cell-based, Erythrocyte; details: red blood cells (RBC), read-out: Activity; method in brief: as §1
Streptococcus pyogenes [10] = assay: Antibacterial activity against Streptococcus pyogenes serotype T5 assessed as growth inhibition after 24 hrs by MTT assay; format: functional; details: serotype T5, 24 h
Method in brief: (§2)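 Starter cultures were grown 24 h at 37 °C, 5% CO2, aerobic, then diluted in fresh medium to OD600 0.004. Twofold serial dilutions started at 64 µg/mL. After 24 h of incubation, MTT (1 mg/mL solution) was added and plates were incubated 2 h more at 37 °C. MIC was taken as the lowest concentration with no growth. Two independent experiments were run, each in triplicate.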

Streptococcus pyogenes [11] = assay: Antibacterial activity against glossy colony producing Streptococcus pyogenes assessed as growth inhibition after 24 hrs by MTT assay; format: functional; method in brief: as §2
Streptococcus pyogenes [12] = assay: Antibacterial activity against Streptococcus pyogenes JRS75 assessed as growth inhibition after 24 hrs by MTT assay; format: functional; details: JRS75, 24 h; method in brief: as §2
Streptococcus pyogenes [13] = assay: Antibacterial activity against Streptococcus pyogenes serotype M24 assessed as growth inhibition after 24 hrs by MTT assay; format: functional; details: serotype M24, 24 h; method in brief: as §2
[14] = Antibacterial activity against Streptococcus pyogenes serotype M5 assessed as growth inhibition after 24 hrs by MTT assay; format: functional; method in brief: as §2
[15] = Antibacterial activity against Streptococcus pyogenes serotype M3 assessed as growth inhibition after 24 hrs by MTT assay; format: functional; method in brief: as §2
[16] = Antibacterial activity against Streptococcus pyogenes serotype M2 assessed as growth inhibition after 24 hrs by MTT assay; format: functional; method in brief: as §2
Streptococcus pyogenes [17] = assay: Antibacterial activity against Streptococcus pyogenes serotype M1T1 assessed as growth inhibition after 24 hrs by MTT assay; format: functional; details: serotype M1T1, 24 h; method in brief: as §2
Streptococcus pyogenes [18] = assay: Antibacterial activity against Streptococcus pyogenes MGAS9429 assessed as growth inhibition after 24 hrs by MTT assay; format: functional; details: MGAS9429, 24 h; method in brief: as §2
Staphylococcus aureus [19] = assay: Antibacterial activity against Staphylococcus aureus Cowan ATCC 12598 assessed as growth inhibition after 24 hrs by MTT assay; format: functional; details: Cowan ATCC 12598, 24 h
Method in brief: (§3)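 Starter cultures grown 24 h at 37 °C, 5% CO2, aerobic, then diluted in fresh medium to OD600 0.004. Twofold serial dilutions from 64 µg/mL, 24 h incubation. MTT (1 mg/mL solution) added, then 2 h at 37 °C. MIC = lowest concentration with no visible growth. Two independent experiments, each in triplicate.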

[20] = Antibacterial activity against biofilm-positive Staphylococcus epidermidis RP62A ATCC 35984 assessed as growth inhibition after 24 hrs by MTT assay; format: functional; details: ATCC 35984, 24 h; method in brief: as §2
[21] = system: Staphylococcus epidermidis; assay: Antibacterial activity against biofilm-negative Staphylococcus epidermidis ATCC 12228 assessed as growth inhibition after 24 hrs by MTT assay; format: functional; details: ATCC 12228, 24 h; method in brief: as §2
Staphylococcus aureus [22] = assay: Antibacterial activity against methicillin-resistant Staphylococcus aureus assessed as growth inhibition after 24 hrs by MTT assay; format: functional; method in brief: as §3
Staphylococcus aureus [23] = assay: Antibacterial activity against Staphylococcus aureus NCTC 6571 assessed as growth inhibition after 24 hrs by MTT assay; format: functional; details: NCTC 6571, 24 h; method in brief: as §3
[24] = Hemolytic activity in rat RBC assessed as hemoglobin release at 2 ug/mL after 1 hr by microplate reader analysis relative to control; format: ADME, cell-based, Erythrocyte; details: red blood cells (RBC), read-out: Activity
Method in brief: (§4)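 Rat RBCs (2% w/w) incubated 1 h at 37 °C, 5% CO2 with twofold dilutions starting at 256 µg/mL. PBS served as negative control and 1% w/v Triton X100 as the 100% lysis control. After centrifugation (2000 rpm, 10 min), supernatant absorbance read at 550 nm. Hemoglobin release expressed as % of Triton. Triplicates, with blood from at least two rats.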

[25] = Hemolytic activity in rat RBC assessed as hemoglobin release at 64 ug/mL after 1 hr by microplate reader analysis; format: ADME, cell-based; details: erythrocyte; method in brief: as §4
[26] = Hemolytic activity in rat RBC assessed as hemoglobin release at 32 ug/mL after 1 hr by microplate reader analysis relative to control; format: ADME, cell-based, Erythrocyte; details: red blood cells (RBC), read-out: Activity; method in brief: as §1
[27] = Ratio of gramicidin D activity to compound activity for hemolysis of rat RBC up to 256 ug/mL after 1 hrs; format: ADME, cell-based; details: erythrocyte

Compound | Activity [6] | Activity [7] | hemolysis at 1 h, 16 ug/mL [8] | hemolysis at 1 h, 256 ug/mL [9] | MIC (Streptococcus pyogenes [10]) | MIC (Streptococcus pyogenes [11]) | MIC (Streptococcus pyogenes [12]) | MIC (Streptococcus pyogenes [13]) | MIC [14] | MIC [15] | MIC [16] | MIC (Streptococcus pyogenes [17]) | MIC (Streptococcus pyogenes [18]) | MIC (Staphylococcus aureus [19]) | MIC [20] | MIC [21] | MIC (Staphylococcus aureus [22]) | MIC (Staphylococcus aureus [23]) | Activity [25] | hemolysis at 1 h, 32 ug/mL [26] | other results
CCCCCCCCSC[C@H]1O[C@H](O[C@H]2[C@H](O[C@@H]3O[C@H](CSCCCCCCCC)[C@@H](O[C@H]4O[C@@H](CN)[C@@H](O)[C@H](O)[C@H]4N)[C@H]3O)[C@@H](O)[C@H](N)C[C@@H]2N)[C@H](N)[C@@H](O)[C@@H]1O | Active | Toxic | 0.8% | 62.5% | 2 µg/mL (≈ 2.29 µM) | 2 µg/mL (≈ 2.29 µM) | 2 µg/mL (≈ 2.29 µM) | 2 µg/mL (≈ 2.29 µM) | 2 µg/mL (≈ 2.29 µM) | 2 µg/mL (≈ 2.29 µM) | 2 µg/mL (≈ 2.29 µM) | 2 µg/mL (≈ 2.29 µM) | 4 µg/mL (≈ 4.59 µM) | 4 µg/mL (≈ 4.59 µM) | 2 µg/mL (≈ 2.29 µM) | 2 µg/mL (≈ 2.29 µM) | 8 µg/mL (≈ 9.17 µM) | 4 µg/mL (≈ 4.59 µM) | – | – | Ratio (Streptococcus pyogenes [1]): 8; Ratio [2]: 4; Ratio (Staphylococcus aureus [3]): 16; Ratio (Streptococcus pyogenes [4]): > 16; Ratio (Staphylococcus aureus [5]): > 16
CC(C)C[C@@H](NC(=O)[C@H](C)NC(=O)CNC(=O)[C@@H](NC=O)C(C)C)C(=O)N[C@@H](C)C(=O)N[C@@H](C(=O)N[C@H](C(=O)N[C@@H](C(=O)N[C@@H](Cc1c[nH]c2ccccc12)C(=O)N[C@H](CC(C)C)C(=O)N[C@@H](Cc1c[nH]c2ccccc12)C(=O)N[C@H](CC(C)C)C(=O)N[C@@H](Cc1c[nH]c2ccccc12)C(=O)N[C@H](CC(C)C)C(=O)N[C@@H](Cc1c[nH]c2ccccc12)C(=O)NCCO)C(C)C)C(C)C)C(C)C [GRAMICIDIN D] (For-VGA[dL]A[dV]V[dV]W[dL]W[dL]W[dL]W-NHCH2CH2OH) | – | – | – | < 60% | 2 µg/mL (≈ 1.06 µM) | 16 µg/mL (≈ 8.5 µM) | < 0.5 µg/mL | < 0.5 µg/mL | < 0.5 µg/mL | < 0.5 µg/mL | < 0.5 µg/mL | < 0.5 µg/mL | > 64 µg/mL | > 64 µg/mL | 2 µg/mL (≈ 1.06 µM) | 8 µg/mL (≈ 4.25 µM) | 64 µg/mL (≈ 34 µM) | 32 µg/mL (≈ 17 µM) | Toxic | – | hemolysis at 1 h, 2 ug/mL [24]: 2.4%
CCCCCCCCCCCCCCCCSC[C@H]1O[C@H](O[C@H]2[C@H](O[C@@H]3O[C@H](CO)[C@@H](O[C@H]4O[C@@H](CN)[C@@H](O)[C@H](O)[C@H]4N)[C@H]3O)[C@@H](O)[C@H](N)C[C@@H]2N)[C@H](N)[C@@H](O)[C@@H]1O | – | – | 33.8% | – | 8 µg/mL (≈ 9.34 µM) | 32 µg/mL (≈ 37.4 µM) | 8 µg/mL (≈ 9.34 µM) | 32 µg/mL (≈ 37.4 µM) | 64 µg/mL (≈ 74.8 µM) | 32 µg/mL (≈ 37.4 µM) | 16 µg/mL (≈ 18.7 µM) | > 64 µg/mL | 32 µg/mL (≈ 37.4 µM) | 64 µg/mL (≈ 74.8 µM) | 64 µg/mL (≈ 74.8 µM) | 32 µg/mL (≈ 37.4 µM) | 64 µg/mL (≈ 74.8 µM) | 64 µg/mL (≈ 74.8 µM) | – | 100% | –
CCCCCCCSC[C@H]1O[C@H](O[C@H]2[C@H](O[C@@H]3O[C@H](CSCCCCCCC)[C@@H](O[C@H]4O[C@@H](CN)[C@@H](O)[C@H](O)[C@H]4N)[C@H]3O)[C@@H](O)[C@H](N)C[C@@H]2N)[C@H](N)[C@@H](O)[C@@H]1O | – | Toxic | 0% | 30.4% | 4 µg/mL (≈ 4.74 µM) | 4 µg/mL (≈ 4.74 µM) | 4 µg/mL (≈ 4.74 µM) | 4 µg/mL (≈ 4.74 µM) | 4 µg/mL (≈ 4.74 µM) | 2 µg/mL (≈ 2.37 µM) | 2 µg/mL (≈ 2.37 µM) | 4 µg/mL (≈ 4.74 µM) | 4 µg/mL (≈ 4.74 µM) | 16 µg/mL (≈ 19 µM) | 4 µg/mL (≈ 4.74 µM) | 4 µg/mL (≈ 4.74 µM) | 16 µg/mL (≈ 19 µM) | 8 µg/mL (≈ 9.48 µM) | Toxic | 3.6% | Ratio [27]: 2
CCCCCCSC[C@H]1O[C@H](O[C@H]2[C@H](O[C@@H]3O[C@H](CSCCCCCC)[C@@H](O[C@H]4O[C@@H](CN)[C@@H](O)[C@H](O)[C@H]4N)[C@H]3O)[C@@H](O)[C@H](N)C[C@@H]2N)[C@H](N)[C@@H](O)[C@@H]1O | – | Toxic | 0% | 3.4% | 4 µg/mL (≈ 4.9 µM) | 8 µg/mL (≈ 9.8 µM) | 8 µg/mL (≈ 9.8 µM) | 8 µg/mL (≈ 9.8 µM) | 8 µg/mL (≈ 9.8 µM) | 4 µg/mL (≈ 4.9 µM) | 8 µg/mL (≈ 9.8 µM) | 16 µg/mL (≈ 19.6 µM) | 8 µg/mL (≈ 9.8 µM) | 64 µg/mL (≈ 78.4 µM) | 16 µg/mL (≈ 19.6 µM) | 8 µg/mL (≈ 9.8 µM) | > 64 µg/mL | 32 µg/mL (≈ 39.2 µM) | – | – | –
NC[C@@H]1O[C@H](O[C@H]2[C@@H](O)[C@H](O[C@@H]3[C@@H](O)[C@H](N)C[C@H](N)[C@H]3O[C@H]3O[C@H](CO)[C@@H](O)[C@H](O)[C@H]3N)O[C@@H]2CO)[C@H](N)[C@@H](O)[C@@H]1O [PAROMOMYCIN] | Active | – | – | – | 16 µg/mL (≈ 26 µM) | 64 µg/mL (≈ 104 µM) | 64 µg/mL (≈ 104 µM) | 64 µg/mL (≈ 104 µM) | 32 µg/mL (≈ 52 µM) | 32 µg/mL (≈ 52 µM) | 64 µg/mL (≈ 104 µM) | 64 µg/mL (≈ 104 µM) | > 64 µg/mL | 16 µg/mL (≈ 26 µM) | > 64 µg/mL | 2 µg/mL (≈ 3.25 µM) | > 64 µg/mL | > 64 µg/mL | – | – | –

— ChEMBL document CHEMBL2390839, “Di-alkylated paromomycin derivatives: targeting the membranes of gram positive pathogens that cause skin infections” (Bioorg Med Chem, 2013)
